The results in this text go back to article PMC2921709 (ChemMedChem, 2010).

Where two headings read alike, the source gives them in different places.

Assay [1] deals with Bovine brain tubulin (colchicine site). As to the kind of experiment: Inhibition of [3H]colchicine binding to tubulin. The settings on record: tubulin 1 μM, [3H]colchicine 5 μM; for Colchicine Binding Inhibition [%], 5 μM: compound 5 μM.
Another assay deals with HT-29. As to the kind of experiment: MTT growth inhibition, HT-29 colon adenocarcinoma cells. Format: cell-based, human. To be noted: read-out: GI50 HT-29. The essentials:
(§1)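 Cells seeded at 8 × 10^3 per well in 96-well plates and held 18 h at 37 °C, 5% CO2. Medium then replaced with test compound in complete medium at various concentrations for 72 h continuous exposure. Viability read by MTT. GI50 is the concentration giving 50% proliferation inhibition, from dose–response curves; mean ± SE of ≥3 independent experiments. Media: leukemia lines in RPMI-1640; solid-tumour lines in DMEM with penicillin G 115 U mL−1, streptomycin and 10% FBS.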

The next assay has as its system ARO. As to the kind of experiment: MTT growth inhibition, ARO anaplastic thyroid cells. The assay is classed as cell-based, human. The settings on record: read-out: GI50 ARO. An outline of the steps: as §1
The subject of the next assay is Hep G2. The experiment in a line: MTT growth inhibition, HepG2 hepatoma cells. To be noted: read-out: GI50 Hep G2. Format: cell-based, human. An outline of the steps: as §1
In a further assay the test system is IGROV. As to the kind of experiment: MTT growth inhibition, IGROV ovarian cancer cells. The assay is classed as cell-based, human. To be noted: read-out: GI50 IGROV. An outline of the steps:
as §1

The next assay concerns MCF-7. As to the kind of experiment: MTT growth inhibition, MCF-7 breast adenocarcinoma cells. The assay is classed as cell-based, human. The settings on record: read-out: GI50 MCF-7. The essentials: as §1
A further assay deals with HeLa. The experiment in a line: MTT growth inhibition, HeLa cervix carcinoma cells. The assay is classed as cell-based, human. To be noted: read-out: GI50 HeLa. The essentials:
as §1

Another assay has as its system HL-60. As to the kind of experiment: MTT growth inhibition, HL-60 promyelocytic leukemia cells. The assay is classed as cell-based, human. The settings on record: read-out: GI50 HL-60. The essentials: as §1
The test system of another assay is ML2. The experiment in a line: MTT growth inhibition, ML-2 myeloid leukemia cells. The assay is classed as cell-based, human. The settings on record: read-out: GI50 ML2. The essentials:
as §1

A further assay concerns K562. The experiment in a line: MTT growth inhibition, K562 chronic myelogenous leukemia cells. To be noted: read-out: GI50 K562. Format: cell-based, human. An outline of the steps:
as §1

For another assay, the system named is RS 4;11. As to the kind of experiment: MTT growth inhibition, RS 4. Format: cell-based, human. To be noted: read-out: GI50 RS 4;11. An outline of the steps:
as §1

Another assay concerns Jurkat. The experiment in a line: MTT growth inhibition, Jurkat T-leukemia cells. Format: cell-based, human. The settings on record: read-out: GI50 Jurkat. An outline of the steps:
as §1

For a further assay, the system named is Bovine brain tubulin. The experiment in a line: Inhibition of tubulin polymerization. The assay is classed as biochemical. To be noted: for IC50: read-out: Tubulin Assembly IC50, tubulin 10 μM, 20 min incubation, ± SD.
Assay [2] deals with Jurkat cells. The experiment in a line: Flow cytometric cell-cycle analysis. To be noted: 24 h treatment. Format: cell-based, human. An outline of the steps: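 Jurkat cells in exponential growth, 5 × 10^5 per sample, exposed to test compound at various concentrations for 24 h. Cells fixed in ice-cold 70% ethanol, treated with lysis buffer containing RNase A and 0.1% Triton X-100, then stained with PI. DNA content measured by flow cytometry and phases assigned from DNA histograms. Mean ± SEM of two independent experiments.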

Assay [3] relates to Jurkat cells. As to the kind of experiment: Annexin V-FITC/PI apoptosis assay. The assay is classed as cell-based, human. The settings on record: 24 h treatment. The essentials:
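Jurkat cells exposed to test compound at various concentrations for 24 or 48 h, then harvested. Co-labelled with annexin V–FITC and PI and analysed by flow cytometry (excitation 488 nm; emission 525 and 585 nm). Reported as mean percentage of annexin-V-positive cells ± SEM, three independent experiments.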

The next assay has as its system solid tumor cells. As to the kind of experiment: MTT growth inhibition, solid tumor cell lines. The assay is classed as cell-based. The settings on record: Homo sapiens, 72 h, read-out: GI50, solid tumor cells. The essentials:
as §1

The next assay relates to leukemia cells. As to the kind of experiment: MTT growth inhibition, leukemia cell lines. To be noted: 72 h, MTT. Format: cell-based, human. An outline of the steps:
as §1

Setting [4] is: Homo sapiens, Thyroid cell, 72 h.

Take `COc1ccc(/C=C\c2cc(OC)c(OC)c(OC)c2)cc1O` [CA-4, combretastatin A-4, reference compound]: in assay [1] (compound 1 μM), the “Colchicine Binding Inhibition [%], 1 μM” value is 84 ± 3%. Also, in assay [1], the “Colchicine Binding Inhibition [%], 5 μM” value is on record as 98 ± 0.3%.

Regarding `CCn1ccc2c3c(=O)cc(-c4cccnc4)[nH]c3ccc21` [Compound 13, 3-Ethyl-7-(pyridin-3-yl)-3H-pyrrolo[3,2-f]quinolin-9(6H)-one], the 50% growth inhibitory concentration (GI50) in the assay with HT-29 (Homo sapiens, HT-29, 72 h) was 850 ± 140 nM; with ARO (setting [4]), 450 ± 70 nM; with Hep G2 (Homo sapiens, HepG2, 72 h), 500 ± 50 nM; in the assay with IGROV (Homo sapiens, IGROV, 72 h), 650 ± 150 nM; in the assay with MCF-7 (Homo sapiens, MCF7, 72 h), 850 ± 150 nM; in the assay with HeLa (Homo sapiens, HeLa, 72 h) it was 400 ± 50 nM. In addition, the concentration for 50% growth inhibition (GI50) came to 30 ± 2 nM in the assay with HL-60 (Homo sapiens, HL-60, 72 h); 300 ± 40 nM with ML2 (Homo sapiens, ML-2, 72 h); 240 ± 30 nM in the assay with K562 (Homo sapiens, K562, 72 h); 40 ± 7 nM in the assay on RS 4;11 (Homo sapiens, RS4-11, 72 h); 50 ± 4 nM in the assay on Jurkat (Homo sapiens, Jurkat, 72 h). In the assay on Bovine brain tubulin, the half-inhibitory concentration (IC50) turned out to be 2400 ± 400 nM. In addition, in [1], the “Colchicine Binding Inhibition [%], 5 μM” value was determined as 23 ± 6%. For the same compound, the “Colchicine Binding Inhibition [%], 50 μM” value in assay [1] (compound 50 μM) is 65 ± 0.3%. The “effect on cell-cycle progression (G2/M arrest, in words)” value in the assay on Jurkat cells [2] is recorded as “only induced G2/M arrest at yet higher concentrations”. In the assay on Jurkat cells [3], the “induction of apoptotic (annexin-V-positive) cells, in words” value is “lower efficacy”.

Consider `CCn1cc(C)c2c3c(=O)cc(-c4ccccc4)[nH]c3ccc21` [Compound 17, 3-Ethyl-1-methyl-7-phenyl-3H-pyrrolo[3,2-f]quinolin-9(6H)-one], for which the concentration for 50% growth inhibition (GI50) is over 50000 nM with HT-29 (Homo sapiens, HT-29, 72 h); over 50000 nM with ARO (setting [4]); 5800 ± 1100 nM in the assay on Hep G2 (Homo sapiens, HepG2, 72 h); over 50000 nM with IGROV (Homo sapiens, IGROV, 72 h); over 50000 nM in the assay on MCF-7 (Homo sapiens, MCF7, 72 h); 4500 ± 800 nM in the assay on HeLa (Homo sapiens, HeLa, 72 h). Also, the GI50 in the assay on HL-60 (Homo sapiens, HL-60, 72 h) came out at 17500 ± 2300 nM; in the assay with ML2 (Homo sapiens, ML-2, 72 h), 14400 ± 2300 nM; with K562 (Homo sapiens, K562, 72 h), 27300 ± 340 nM; in the assay with RS 4;11 (Homo sapiens, RS4-11, 72 h), 6500 ± 1000 nM; in the assay on Jurkat (Homo sapiens, Jurkat, 72 h), 8000 ± 1200 nM.

For the compound `CCn1cc(C#N)c2c3c(=O)cc(-c4ccccc4)[nH]c3ccc21` [Compound 21, 3-Ethyl-9-oxo-7-phenyl-6,9-dihydro-3H-pyrrolo[3,2-f]quinoline-1-carbonitrile], the GI50 is over 50000 nM in the assay on HT-29 (Homo sapiens, HT-29, 72 h); over 50000 nM in the assay with ARO (setting [4]); over 50000 nM with Hep G2 (Homo sapiens, HepG2, 72 h); over 50000 nM in the assay with IGROV (Homo sapiens, IGROV, 72 h); over 50000 nM in the assay with MCF-7 (Homo sapiens, MCF7, 72 h); over 50000 nM with HeLa (Homo sapiens, HeLa, 72 h). Besides, the 50% growth inhibitory concentration (GI50) is 210 ± 10 nM with HL-60 (Homo sapiens, HL-60, 72 h); 550 ± 30 nM with ML2 (Homo sapiens, ML-2, 72 h); 460 ± 8 nM with K562 (Homo sapiens, K562, 72 h); 130 ± 20 nM in the assay on RS 4;11 (Homo sapiens, RS4-11, 72 h); 300 ± 10 nM in the assay on Jurkat (Homo sapiens, Jurkat, 72 h); over 50000 nM with solid tumor cells. The “activity in the leukemia lines (concentration level, in words)” value in the assay on leukemia cells is listed as “sub-micromolar”.

Turning to `CCn1cc(C(N)=O)c2c3c(=O)cc(-c4ccccc4)[nH]c3ccc21` [Compound 22, 3-Ethyl-9-oxo-7-phenyl-6,9-dihydro-3H-pyrrolo[3,2-f]quinoline-1-caboxamide], the 50% growth inhibitory concentration (GI50) in the assay on HT-29 (72 h exposure, MTT, mean ± SE) is over 50000 nM; with ARO (72 h exposure, MTT, mean ± SE), over 50000 nM; in the assay on Hep G2 (72 h exposure, MTT, mean ± SE), over 50000 nM; in the assay on IGROV (72 h exposure, MTT, mean ± SE), over 50000 nM; with MCF-7 (72 h exposure, MTT, mean ± SE) it was over 50000 nM; in the assay on HeLa (72 h exposure, MTT, mean ± SE), over 50000 nM. Further, the GI50 in the assay on HL-60 (72 h exposure, MTT, mean ± SE) is 320 ± 30 nM; in the assay on ML2 (72 h exposure, MTT, mean ± SE) it was 90 ± 20 nM; in the assay on K562 (72 h exposure, MTT, mean ± SE) it was 1700 ± 500 nM; with RS 4;11 (72 h exposure, MTT, mean ± SE) it was 30 ± 2 nM; in the assay on Jurkat (72 h exposure, MTT, mean ± SE) it was 50 ± 6 nM. The “inhibition of tubulin assembly at the highest concentration” value with Bovine brain tubulin (compound 40 μM) is listed as “less than 50%”. In addition, the 50% inhibitory concentration (IC50) in the assay with Bovine brain tubulin is over 40000 nM. In addition, in the assay with leukemia cells, the “activity in the leukemia lines (concentration level, in words)” value was “sub-micromolar”. For the same compound, in the assay with Jurkat cells [2], the “effect on cell-cycle progression (G2/M arrest, in words)” value was “only induced G2/M arrest at yet higher concentrations”. Further, the “induction of apoptotic (annexin-V-positive) cells, in words” value in the assay with Jurkat cells [3] is on record as “lower efficacy”.
